The results in this text go back to ChEMBL document CHEMBL1158625, “Design of 1-piperazinyl-4-arylphthalazines as potent Smoothened antagonists” (Bioorg Med Chem Lett, 2010).

As usually defined, the inhibition is the relative decrease from the control value, in per cent. The term IC50 denotes the midpoint of a concentration-inhibition curve. A higher IC50 goes with a need for much substance.

Some results are limits rather than exact numbers.

One data set concerns the target CYP2D6 (Homo sapiens, UniProt P10635). As to the kind of experiment: Inhibition of human CYP2D6 at 3 uM by HPLC-MS. Format: ADME.
Data set [1] is described as follows: Metabolic stability in human liver microsome assessed as compound turnover after 30 mins. The data set is classed as ADME. To be noted: liver microsomes, read-out: Stability. Put shortly:
(§1)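 Pooled human or rat liver microsomes (0.25 mg/mL), 37 °C, phosphate buffer pH 7.4, test compound 1 µM; NADPH 1 mM final; quenched at 0 or 30 min with organic solvent; unchanged parent by reversed-phase LC-MS/MS; percent turnover from peak area at 30 versus 0 min.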

Data set [2] in a line: Metabolic stability in rat liver microsome assessed as compound turnover after 30 mins. The data set is classed as ADME. The conditions noted are these: liver microsomes, read-out: Stability. The method in brief:
as §1

The target in a further data set is CYP3A4 (Homo sapiens, UniProt P08684). In words: Inhibition of human CYP3A4 at 3 uM by HPLC-MS. The data set is classed as ADME.
The target of a further data set is Protein smoothened (Mus musculus, UniProt P56726). In words: Inhibition of mouse SMO expressed in NIH-3T3 cells. The data set is classed as cell-based, NIH3T3.
Chain of Protein smoothened (P56726 whole entry): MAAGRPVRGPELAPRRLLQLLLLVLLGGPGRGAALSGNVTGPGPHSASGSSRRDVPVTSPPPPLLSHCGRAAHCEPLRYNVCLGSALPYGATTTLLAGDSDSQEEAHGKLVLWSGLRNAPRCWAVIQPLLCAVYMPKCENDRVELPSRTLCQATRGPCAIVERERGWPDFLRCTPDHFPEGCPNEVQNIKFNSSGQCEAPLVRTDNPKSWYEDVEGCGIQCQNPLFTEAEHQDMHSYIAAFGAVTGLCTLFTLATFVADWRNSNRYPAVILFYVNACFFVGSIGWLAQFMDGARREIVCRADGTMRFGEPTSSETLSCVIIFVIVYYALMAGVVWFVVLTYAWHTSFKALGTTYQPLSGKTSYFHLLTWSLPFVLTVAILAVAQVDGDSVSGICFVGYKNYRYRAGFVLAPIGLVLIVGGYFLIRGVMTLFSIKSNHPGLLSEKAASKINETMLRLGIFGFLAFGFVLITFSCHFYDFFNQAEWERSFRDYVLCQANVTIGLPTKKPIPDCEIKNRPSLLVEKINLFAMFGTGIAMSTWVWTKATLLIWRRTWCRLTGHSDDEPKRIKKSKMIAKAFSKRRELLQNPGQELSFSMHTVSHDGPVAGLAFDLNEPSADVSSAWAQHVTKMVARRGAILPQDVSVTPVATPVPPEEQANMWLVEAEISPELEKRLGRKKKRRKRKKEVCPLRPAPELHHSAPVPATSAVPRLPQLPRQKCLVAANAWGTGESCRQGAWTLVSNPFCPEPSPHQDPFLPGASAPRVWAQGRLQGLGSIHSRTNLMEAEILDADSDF

Chain of CYP3A4 (P08684 whole entry): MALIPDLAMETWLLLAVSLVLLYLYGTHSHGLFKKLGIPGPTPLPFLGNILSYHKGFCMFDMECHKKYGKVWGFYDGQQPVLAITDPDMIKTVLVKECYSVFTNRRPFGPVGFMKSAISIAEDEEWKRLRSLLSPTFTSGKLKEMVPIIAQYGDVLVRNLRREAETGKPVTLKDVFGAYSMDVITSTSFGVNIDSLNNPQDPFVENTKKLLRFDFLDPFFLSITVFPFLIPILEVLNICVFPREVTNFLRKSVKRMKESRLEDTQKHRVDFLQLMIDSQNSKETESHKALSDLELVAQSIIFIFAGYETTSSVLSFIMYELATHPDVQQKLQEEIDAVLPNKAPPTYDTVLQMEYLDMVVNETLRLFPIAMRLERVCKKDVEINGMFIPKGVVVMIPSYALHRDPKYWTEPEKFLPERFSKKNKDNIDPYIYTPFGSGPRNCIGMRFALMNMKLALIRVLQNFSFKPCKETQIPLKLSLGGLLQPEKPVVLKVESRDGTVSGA
Chain of CYP2D6 (P10635 whole entry): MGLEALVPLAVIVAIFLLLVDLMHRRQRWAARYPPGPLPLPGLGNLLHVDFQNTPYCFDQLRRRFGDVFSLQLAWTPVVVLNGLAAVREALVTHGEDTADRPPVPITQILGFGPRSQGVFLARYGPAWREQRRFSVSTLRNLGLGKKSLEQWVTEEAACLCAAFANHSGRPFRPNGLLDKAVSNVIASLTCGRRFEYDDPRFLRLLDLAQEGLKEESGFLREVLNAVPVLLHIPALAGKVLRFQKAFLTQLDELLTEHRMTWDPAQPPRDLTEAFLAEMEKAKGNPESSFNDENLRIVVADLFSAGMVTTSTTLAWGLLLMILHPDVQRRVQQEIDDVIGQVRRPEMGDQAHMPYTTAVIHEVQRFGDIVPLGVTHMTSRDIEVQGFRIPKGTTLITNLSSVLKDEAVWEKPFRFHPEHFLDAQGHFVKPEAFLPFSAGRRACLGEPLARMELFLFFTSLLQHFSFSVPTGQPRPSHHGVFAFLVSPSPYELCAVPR

As for `O=C(c1ccccc1)N1CCN(c2nnc(-c3ccccc3)c3ccccc23)CC1`, the figures for the inhibition at 3 µM against CYP2D6 and against CYP3A4 were 11% and less than 10%, respectively. In addition, the figures for the metabolised at 0.5 h in data set [1] and in data set [2] were 19% and 12%, respectively.

With `O=C(c1ccccc1)N1CCN(c2nnc(-c3ccc(Cl)c(Cl)c3)c3ccccc23)CC1`, the metabolised at 0.5 h was 31% in data set [1] and 10% in data set [2]. In addition, the inhibition at 3 µM against CYP3A4 was less than 10%.

Turning to `COc1cccc(-c2nnc(N3CCN(C(=O)c4ccccc4)CC3)c3ccccc23)c1`, the values for the inhibition at 3 µM against CYP2D6 and against CYP3A4 were 19% and less than 10%, respectively. The metabolised at 0.5 h was found to be 43% in data set [1] and 33% in data set [2].

As to `C[C@H]1CN(C(=O)c2ccccc2)CCN1c1nnc(-c2ccccc2)c2ccccc12`, the results for the metabolised at 0.5 h in data set [1] and in data set [2] were less than 10% and 23%, respectively.

With `O=C(c1ccccc1)N1CCN(c2nnc(-c3ccc(F)cc3)c3ccccc23)CC1`, the inhibition at 3 µM was 29% against CYP2D6 and less than 10% on CYP3A4. Further, the metabolised at 0.5 h in data set [1] was 17%; in data set [2], 10%.

On to `C[C@H]1CN(c2nnc(-c3cccnc3)c3ccccc23)CCN1C(=O)c1ccccc1`, for which the inhibition at 3 µM against CYP2D6 is less than 10%; against CYP3A4, 12%. The metabolised at 0.5 h in data set [1] was 10%; in data set [2], 12%.

Consider `C[C@@H]1CN(C(=O)c2ccccc2)CCN1c1nnc(-c2ccc(C3CC3)cc2)c2ccccc12`, for which the inhibition at 3 µM against CYP2D6 is less than 10%; on CYP3A4, 31%. Besides, the metabolised at 0.5 h in data set [1] is 34%; in data set [2] it was 21%.

Consider `COc1ccc(-c2nnc(N3CCN(C(=O)c4ccccc4)CC3)c3ccccc23)cc1`, for which the values for the inhibition at 3 µM against CYP2D6 and against CYP3A4 were 19% and less than 10%, respectively. For the same compound, the metabolised at 0.5 h in data set [1] is 27%; in data set [2], 22%.

For the compound `N#Cc1cccc(-c2nnc(N3CCN(C(=O)c4ccccc4)CC3)c3ccccc23)c1`, the inhibition at 3 µM against CYP2D6 is 18%; against CYP3A4, less than 10%. Also, the metabolised at 0.5 h in data set [1] and in data set [2] was 10% in each case.

Regarding `C[C@H]1CN(c2nnc(-c3ccc(C(F)(F)F)cc3)c3ccccc23)CCN1C(=O)c1ccccc1`, the inhibition at 3 µM against CYP2D6 was less than 10%; against CYP3A4, 49%. Moreover, the metabolised at 0.5 h in data set [1] and in data set [2] was less than 10% in each case.

With `C[C@H]1CN(c2nnc(N3CC=CC=N3)c3ccccc23)CCN1C(=O)c1ccccc1`, the inhibition at 3 µM against CYP2D6 was 15%; at CYP3A4, less than 10%. For the same compound, the metabolised at 0.5 h in data set [1] and in data set [2] was less than 10% throughout.

For the compound `C[C@H]1CN(c2nnc(-c3ccncc3)c3ccccc23)CCN1C(=O)c1ccccc1`, the inhibition at 3 µM on CYP2D6 is 52%; at CYP3A4, 58%. In addition, the metabolised at 0.5 h in data set [1] turned out to be 10%; in data set [2], 25%.

Take `Cc1ccc(-c2nnc(N3CCN(C(=O)c4ccccc4)[C@@H](C)C3)c3ccccc23)cc1`: the figures for the inhibition at 3 µM against CYP2D6 and on CYP3A4 were 10% and 13%, respectively. The metabolised at 0.5 h turned out to be 38% in data set [1] and 43% in data set [2].

`O=C(c1cccs1)N1CCN(c2nnc(-c3ccccc3)c3ccccc23)CC1`: the half-maximal inhibitory concentration (IC50) against Protein smoothened worked out at 22 nM.

On to `C[C@H]1CN(c2nnc(-c3ccccc3)c3ccccc23)CCN1C(=O)c1ccccc1`, for which the figures for the inhibition at 3 µM at CYP2D6 and against CYP3A4 were 11% and less than 10%, respectively. The metabolised at 0.5 h is less than 10% in data set [1] and 21% in data set [2].

For the compound `C[C@@H]1CN(c2nnc(-c3ccccc3)c3ccccc23)CCN1C(=O)c1ccccc1`, the inhibition at 3 µM against CYP2D6 and on CYP3A4 was less than 10% in each case. The results for the metabolised at 0.5 h in data set [1] and in data set [2] were 17% and 21%, respectively.

`O=C(c1ccco1)N1CCN(c2nnc(-c3ccccc3)c3ccccc23)CC1`: the inhibition at 3 µM against CYP2D6 is 48%; on CYP3A4, less than 10%. For the same compound, the metabolised at 0.5 h in data set [1] was found to be 43%; in data set [2] it was 32%.

On to `O=C(c1ccccc1)N1CCN(c2nnc(-c3ccccc3Cl)c3ccccc23)CC1`, for which the inhibition at 3 µM against CYP2D6 and against CYP3A4 was less than 10% in each case. Moreover, the metabolised at 0.5 h worked out at 62% in data set [1] and 15% in data set [2].

For `C[C@H]1CN(c2nnc(-c3ccc(F)cc3)c3ccccc23)CCN1C(=O)c1ccccc1`, the inhibition at 3 µM turned out to be 18% against CYP2D6 and 20% against CYP3A4. Moreover, the metabolised at 0.5 h in data set [1] turned out to be 10%; in data set [2] it was 15%.

On to `C[C@@H]1CN(C(=O)c2ccccc2)CCN1c1nnc(-c2ccc(N(C)C)cc2)c2ccccc12`, for which the inhibition at 3 µM at CYP2D6 came to 26%; at CYP3A4 it was 90%. The metabolised at 0.5 h in data set [1] worked out at 59%; in data set [2] it was 82%.

On to `O=C(c1nccs1)N1CCN(c2nnc(-c3ccccc3)c3ccccc23)CC1`, for which the inhibition at 3 µM is 89% on CYP2D6 and less than 10% against CYP3A4. For the same compound, the metabolised at 0.5 h in data set [1] turned out to be 48%; in data set [2], 25%.

Take `C[C@H]1CN(c2nnc(-c3ccc(Cl)cc3)c3ccccc23)CCN1C(=O)c1ccccc1`: the inhibition at 3 µM came out at 43% on CYP2D6 and 40% at CYP3A4. Besides, the metabolised at 0.5 h in data set [1] and in data set [2] was less than 10% in each case.

For the compound `C[C@@H]1CN(C(=O)c2ccccc2)CCN1c1nnc(-c2ccc(C#N)cc2)c2ccccc12`, the inhibition at 3 µM was less than 10% on CYP2D6 and 12% against CYP3A4. Also, the metabolised at 0.5 h in data set [1] and in data set [2] was less than 10% throughout.

Turning to `C[C@@H]1CN(C(=O)c2ccccc2)CCN1c1nnc(-c2ccccc2)c2ccccc12`, the inhibition at 3 µM against CYP2D6 is 47%; at CYP3A4, less than 10%. The metabolised at 0.5 h in data set [1] is 44%; in data set [2], 39%.

In the case of `Cc1ccc(-c2nnc(N3CCN(C(=O)c4ccccc4)CC3)c3ccccc23)cc1`, the inhibition at 3 µM against CYP2D6 and against CYP3A4 was less than 10% each time. The values for the metabolised at 0.5 h in data set [1] and in data set [2] were 45% and 72%, respectively.

As for `CC(=O)N1CCN(c2nnc(-c3ccccc3)c3ccccc23)CC1`, on CYP2D6, the inhibition at 3 µM is 29%. The metabolised at 0.5 h in data set [1] and in data set [2] was 10% each time.

For the compound `C[C@@H]1CN(C(=O)c2ccccc2)CCN1c1nnc(-c2ccc(Cl)cc2)c2ccccc12`, the inhibition at 3 µM was 60% on CYP2D6 and less than 10% against CYP3A4. The results for the metabolised at 0.5 h in data set [1] and in data set [2] were 38% and 12%, respectively.

For the compound `CC(C)c1ccc(-c2nnc(N3CCN(C(=O)c4ccccc4)C[C@H]3C)c3ccccc23)cc1`, the results for the inhibition at 3 µM against CYP2D6 and on CYP3A4 were 20% and 14%, respectively. Besides, the figures for the metabolised at 0.5 h in data set [1] and in data set [2] were 41% and 73%, respectively.

As to `C[C@@H]1CN(C(=O)c2ccccc2)CCN1c1nnc(-c2ccc(CO)cc2)c2ccccc12`, the values for the inhibition at 3 µM against CYP2D6 and against CYP3A4 were less than 10% and 15%, respectively. In addition, the metabolised at 0.5 h in data set [1] is 14%; in data set [2] it was 13%.

Regarding `C[C@@H]1CN(C(=O)c2ccccc2)CCN1c1nnc(-c2ccc(C(C)(C)C)cc2)c2ccccc12`, the inhibition at 3 µM on CYP2D6 stood at 10%; against CYP3A4, 25%. For the same compound, the metabolised at 0.5 h amounted to 89% in data set [1] and 94% in data set [2].

For `C[C@H]1CN(c2nnc(-c3ccccn3)c3ccccc23)CCN1C(=O)c1ccccc1`, the inhibition at 3 µM on CYP2D6 and against CYP3A4 was less than 10% in each case. For the same compound, the metabolised at 0.5 h in data set [1] and in data set [2] was less than 10% each time.

`O=C(c1ccccc1)N1CCN(c2nnc(-c3ccc(Cl)cc3)c3ccccc23)CC1`: the inhibition at 3 µM against CYP2D6 is 24%; against CYP3A4 it was 16%. Besides, the metabolised at 0.5 h in data set [1] amounted to 20%; in data set [2], 10%.

Regarding `Cc1ccccc1-c1nnc(N2CCN(C(=O)c3ccccc3)CC2)c2ccccc12`, the inhibition at 3 µM on CYP2D6 was 24%; against CYP3A4, less than 10%. Also, the metabolised at 0.5 h in data set [1] came out at 90%; in data set [2], 40%.

As to `C[C@H]1CN(c2nnc(-c3ncco3)c3ccccc23)CCN1C(=O)c1ccccc1`, the inhibition at 3 µM is 27% against CYP2D6 and less than 10% on CYP3A4. Moreover, the values for the metabolised at 0.5 h in data set [1] and in data set [2] were 10% and 23%, respectively.

In the case of `Cc1ccc(-c2nnc(N3CCN(C(=O)c4ccccc4)C[C@H]3C)c3ccccc23)cc1`, the inhibition at 3 µM at CYP2D6 and against CYP3A4 was less than 10% each time. In addition, the metabolised at 0.5 h in data set [1] came to 56%; in data set [2] it was 55%.
